5HT1a antag – human 5-HT1a receptor antagonists, primary screen, cell-based, CHO, Ga15 NFAT-bla reporter | CHO 5-HT1a Ga15 NFAT-bla reporter, antagonist mode | inhibition, % at 10 µM | actives 0.68% (n = 62,000) | AID 612, 2007;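 active = inhibition above the mean of all tested compounds plus 3 SD, cut at about 43% in these data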;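 also: receptor stimulated by 5-CT agonist at 100 nM near EC80; beta-lactamase reporter measured by ratiometric fluorescence of a cleavable substrate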
S1P1 ag pot – S1P1 agonists and agonism potentiators, primary screen, cell-based, primary and confirmation screens, CRE-bla reporter; S1P1 CRE-bla cells, forskolin, beta-lactamase FRET, potentiator mode; S1P1 agonist co-added at EC20, 2 nM; 100% = saturating reference agonist, 0% = basal; activation, % at 9.5 µM; Sphingosine 1-phosphate receptor 1 (Homo sapiens), P21453; AID 449, 2006; actives 0.57% (n = 56,000);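 active = activation above a cutoff set at the mean activation of all tested compounds plus 3 SD, cut at about 54% in these data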;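 also: forskolin at 4 µM as EC80 and the EC20 agonist is SEW2871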
HTR1E agonist – 5-HT1E receptor agonists, primary screen, cell-based, HTS; CHO 5-HT1E Ga15 NFAT-bla reporter, FRET; 0% DMSO wells, 100% control agonist wells; activation, % at 6 µM; actives 0.69% (n = 65,000); AID 574, 2007;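 active = activation above a set limit, the screen-wide mean activation plus 3 SD, cut at about 8.5% in these data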
Target sequence (P28566 whole entry, looked up): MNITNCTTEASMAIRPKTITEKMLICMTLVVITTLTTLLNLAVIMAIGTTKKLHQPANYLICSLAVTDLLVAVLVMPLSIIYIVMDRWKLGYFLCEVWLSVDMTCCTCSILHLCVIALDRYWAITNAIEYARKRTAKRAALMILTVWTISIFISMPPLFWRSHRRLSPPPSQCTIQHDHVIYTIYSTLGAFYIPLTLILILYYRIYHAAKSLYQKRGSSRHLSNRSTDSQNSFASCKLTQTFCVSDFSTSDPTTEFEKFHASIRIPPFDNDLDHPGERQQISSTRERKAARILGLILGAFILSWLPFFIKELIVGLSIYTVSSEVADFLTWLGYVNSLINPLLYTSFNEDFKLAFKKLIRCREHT
HTR1A agonist – human 5-HT1a receptor agonists, primary screen, cell-based, CHO, Ga15 NFAT-bla reporter | 5-hydroxytryptamine receptor 1A (Homo sapiens), P08908 | CHO 5-HT1a Ga15 NFAT-bla reporter, FRET ratio; 0% basal, 100% maximal reference agonist | activation, % at 10 µM | actives 0.56% (n = 65,000) | AID 567, 2006;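 active = activation above the screen-wide mean activation plus 3 SD, cut at about 19% in these data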
HTR1E antagonist – 5-HT1E receptor antagonists, primary screen, cell-based, HTS; CHO 5-HT1E Ga15 NFAT-bla reporter, FRET, antagonist; actives 0.99% (n = 65,000); inhibition, % at 6 µM; 5-hydroxytryptamine receptor 1E (Homo sapiens), P28566;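 active = inhibition above a set limit, the mean inhibition across every tested compound plus 3 SD, cut at about 29% in these data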;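 also: signal is the 460 over 535 nm emission ratio of beta-lactamase substrate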
S1P3 agonist – human S1P3 receptor agonists, primary screen, cell-based, primary and confirmation, NFAT-BLA reporter | activation, % at 4.5 µM | S1P3 NFAT-BLA reporter cells, agonism, FRET ratio; relative to 1 µM S1P, basal subtracted | Sphingosine 1-phosphate receptor 3 (Homo sapiens), Q99500 | actives 0.1% (n = 60,000) | AID 373, 2006;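 active = activation above the screen-wide mean plus 3 SD, cut at about 4.5% in these data, passing the limit was not always enough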
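Material: Human S1P3 NFAT-BLA reporter CHO cells | Incubation: Overnight plating, 4 h compound 37 °C, 2 h substrate RT | Signal: FRET β-lactamase substrate fluorescence, excitation 405 nm, 460/535 nm emission ratio, background-subtracted | Compound: 4.5 µM final, single dose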
Hits are given with their value; – = inactive; · = no result given. Compounds with a hit are over-represented: about 3% of the library has one in this group of screens.

SMILES | 5HT1a antag | S1P1 ag pot | HTR1E agonist | HTR1A agonist | HTR1E antagonist | S1P3 agonist
COc1ccc(CN2CCN(c3ncccn3)CC2)c(OC)c1 | – | – | – | – | – | –
CC(=O)C(Sc1nc(-c2ccc(F)cc2)nc2c1c(=O)n(C)c(=O)n2C)C(C)=O | – | – | – | – | 97 | –
CCN1CCN(C(=O)c2ccc3c(c2)N(Cc2ccc(F)cc2)C(=O)c2ccccc2S3=O)CC1 (configuration not stated) | – | – | – | – | – | –
Cc1ccc2c(c1)cc(CN(Cc1ccccc1)C(=O)N(C)C)c1nnnn12 | – | – | – | – | – | –
O=C(CN(CCc1ccccc1)C(=O)CN1C(=O)COc2ccccc21)NCc1ccco1 | – | – | – | – | – | –
O=C(O)CSc1nnc(-c2ccncc2)n1C1CCCCC1 | – | – | – | – | – | –
CC1(C)CC(=O)C(/C=N/n2cnc3ccccc3c2=O)=C(O)C1 | – | – | – | – | – | –
O=C(NCc1ccco1)Nc1ccc(Br)cc1 | – | – | – | – | – | –
O=C(O)c1ccccc1C(=O)N1CCN(c2cccc(Cl)c2)CC1 | – | – | 45.0 | – | – | –
Cc1sc2ncnc(Sc3nnnn3-c3ccccc3)c2c1C | – | 87 | – | – | – | –
Cc1cc(C)cc(N2CC34C=CC(O3)C(C(=O)OCC(=O)NCc3ccco3)C4C2=O)c1 (configuration not stated) | – | – | – | – | – | –
Nc1c(C(=O)NCCN2CCOCC2)c2nc3ccccc3nc2n1CCc1ccccc1 | – | – | – | 24.2 | – | 7.9
Nc1nnc(CSCc2ccc(F)cc2)s1 | · | – | – | – | – | –
N#Cc1nc(-c2cccs2)oc1NCCc1ccccc1 | · | – | – | – | 36 | –
c1ccc(-c2ccc(-c3nc(-c4cccnc4)no3)cc2)cc1 | – | 82 | – | – | – | –
COc1ccc(S(=O)(=O)N2CCCC(C(=O)NCc3ccncc3)C2)cc1 (configuration not stated) | – | – | – | – | – | –
c1ccc2[nH]c(CSc3nnc(-c4ccncc4)o3)nc2c1 | – | – | – | – | – | –
Cc1cc(C)cc(N(CC(=O)NCc2cccnc2)S(C)(=O)=O)c1 | – | – | 17 | – | – | –
Cc1ccc(Cn2c(Sc3nnc(C)s3)nc3c2c(=O)[nH]c(=O)n3C)cc1 | – | – | – | – | 41 | –
COc1cc(C#CC#CCN2CCCCC2)ccc1O | – | – | – | – | – | –
C=CCn1c(SCC(=O)N2CCOCC2)nc2scc(-c3ccco3)c2c1=O | – | – | – | 29 | – | –
COc1ccc(OCc2nc(C#N)c(N3CCN(c4ccc(OC)cc4)CC3)o2)cc1 | 52 | – | – | – | – | –
c1ccc(-c2csc3ncn4cnnc4c23)cc1 | – | – | – | – | 32 | –
CCCCCCNc1cc2n(c(=O)n1)CCc1cc(OC)c(OC)cc1-2 | – | – | – | – | 39.1 | –
O=C(CCc1nc2ccccc2[nH]c1=O)OCC(=O)N1CCc2ccccc21 | – | – | – | – | – | –
SMILES | 5HT1a antag | S1P1 ag pot | HTR1E agonist | HTR1A agonist | HTR1E antagonist | S1P3 agonist
COc1cccc2c(=O)n(CC(=O)NC3CCCCC3)ccc12 | – | – | – | – | – | –
COc1ccccc1NC(=O)NCc1ccc2c(c1)OCO2 | – | – | – | – | – | –
CCN(CC)c1ccc2cc(-c3nc4ccccc4n3C)c(=O)oc2c1 | 53.8 | – | – | – | 81.8 | –
Nc1c(C(=O)OCC2CCCO2)c2nc3ccccc3nc2n1C1CCCC1 (configuration not stated) | – | – | – | – | – | –
COc1ccc(N(CC(=O)Nc2cc(Cl)ccc2OC)S(=O)(=O)c2c(C)noc2C)cc1 | – | – | – | – | 35 | –
Cn1c(-c2c(N)n(C3CCCC3)c3nc4ccccc4nc23)nc2ccccc21 | 77 | 71 | – | – | 77 | –
Cc1cccc(C)c1OCC(O)Cn1ccnc1C (configuration not stated) | – | – | – | – | – | –
Cn1cc(/C=N/n2cnc3scc(-c4ccccc4)c3c2=O)c2ccccc21 | – | – | – | – | 30.3 | –
Cc1ccc(N2CC(C(=O)NCC3CCCO3)CC2=O)cc1Cl (configuration not stated) | – | · | – | – | – | –
CCOC(=O)C1=C(C)NC(=O)NC1c1ccc(OCC(=O)Nc2ccccc2)c(OC)c1 (configuration not stated) | – | – | 89 | – | – | –
Clc1ccc(-n2nnnc2Sc2ncnc3sccc23)cc1 | 69 | 82 | – | – | 82 | –
CCCC(C)C(=O)Nc1nnc(C)s1 (configuration not stated) | – | – | – | – | – | –
Cc1noc(C)c1CSc1nc2[nH]ncc2c(=O)n1-c1ccccc1 | – | · | – | – | 52 | –
c1coc(CNc2ncnc3nc[nH]c23)c1 | – | – | – | – | – | –
COC(=O)c1ccc(CC(=O)c2ccc(O)cc2O)o1 | – | – | – | – | – | –
COc1ccccc1N1CCN(c2nc(C)nc3c2oc2ccccc23)CC1 | 67 | – | – | – | 58 | –
Oc1c(CN2CCc3ccccc3C2)cc(Cl)c2cccnc12 | – | – | – | 30 | – | –
COc1cccc(C(=O)Nc2ccc(C)cc2)c1 | – | · | – | 164 | – | ·
CN1CCN(C2=C(Cl)C(=O)N(Cc3ccccc3)C2=O)CC1 | – | – | 17 | – | – | –
CCCCC(=O)Nc1ccc(NC(=O)c2ccccc2OC)cn1 | – | – | – | – | – | –
COc1ccccc1N1CCN(C(=O)CSc2nc3ncnc(N)c3[nH]2)CC1 | – | · | – | – | – | –
CCS(=O)(=O)N1CCCC(C(=O)NCCCN2CCCC2=O)C1 (configuration not stated) | – | – | – | – | – | –

Screening data as filed in PubChem BioAssay.
